The source made the active and inactive calls. The rule behind the calls is not given here.
Legend:
[1] = target: Platelet-derived growth factor receptor beta (Homo sapiens, UniProt P09619); test: Inhibition of PDGFRbeta (unknown origin) by ELISA method
Outline: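 Phosphotyrosine ELISA with purified kinase (20 ng) and 5 µM ATP in buffer (50 mM HEPES pH 7.4, 20 mM MgCl2, 0.1 mM MnCl2, 0.2 mM Na3VO4, 1 mM DTT), 1 h at 37 °C, DMSO ≤1%. Detection by PY99 antibody, then HRP anti-mouse IgG with o-phenylenediamine, A490. IC50 by Logit from at least three independent tests.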

[2] = target: Vascular endothelial growth factor receptor 2 (Homo sapiens, UniProt P35968); test: Inhibition of KDR phosphorylation (unknown origin) expressed in human HUVEC at 0.001 to 1 uM incubated for 2 hrs by Western blot method; assay type: cell-based
Outline: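 Cells grown to half-confluence and serum-starved 24 h, then treated 2 h at 0.001, 0.01, 0.1 and 1 µM. Afterwards stimulated at 37 °C with 20 ng/ml SCF-1, PDGF-BB or VEGF as appropriate to the receptor. Phosphorylation assessed by western blot.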

[3] = Cytotoxicity against human SKBR3 cells assessed as inhibition of cell growth after 72 hrs by sulforhodamine B assay; assay type: functional, cell-based; conditions: SK-BR-3, 72 h
Outline: (§1)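 Cells grown in RPMI-1640 with 5% FBS and plated at 5.0×10^4/ml. Next day exposed to 0.5–5000 ng/ml for 3 days. Survival read by sulforhodamine B staining. IC50 taken from growth curves; mean of at least three determinations.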

BT-474 [4] = test: Cytotoxicity against human BT474 cells assessed as inhibition of cell growth after 72 hrs by sulforhodamine B assay; assay type: functional, cell-based; conditions: BT-474, 72 h; outline: as §1
A-431 = test: Cytotoxicity against human A431 cells assessed as inhibition of cell growth after 72 hrs by sulforhodamine B assay; assay type: functional, cell-based; conditions: A-431, 72 h; outline: as §1
BT-474 [5] = test: Induction of cell cycle arrest in human BT474 cells assessed as accumulation at G2/M phase at 0.001 uM incubated for 12 hrs by propidium iodide staining based flow cytometry (reference value: 14%); assay type: functional
BT-474 [6] = test: Induction of cell cycle arrest in human BT474 cells assessed as accumulation at G1 phase at 0.01 uM incubated for 12 hrs by propidium iodide staining based flow cytometry (reference value: 67%); assay type: functional
BT-474 [7] = test: Induction of cell cycle arrest in human BT474 cells assessed as accumulation at G2/M phase at 0.1 uM incubated for 12 hrs by propidium iodide staining based flow cytometry (reference value: 14%); assay type: functional
BT-474 [8] = test: Induction of cell cycle arrest in human BT474 cells assessed as accumulation at G1 phase at 1 uM incubated for 12 hrs by propidium iodide staining based flow cytometry (reference value: 67%); assay type: functional
BT-474 [9] = test: Induction of cell cycle arrest in human BT474 cells assessed as accumulation at S phase at 1 uM incubated for 12 hrs by propidium iodide staining based flow cytometry (reference value: 19%); assay type: functional
BT-474 [10] = test: Induction of cell cycle arrest in human BT474 cells assessed as accumulation at G1 phase at 10 uM incubated for 12 hrs by propidium iodide staining based flow cytometry (reference value: 67%); assay type: functional
BT-474 [11] = test: Induction of cell cycle arrest in human BT474 cells assessed as accumulation at G2/M phase at 10 uM incubated for 12 hrs by propidium iodide staining based flow cytometry (reference value: 14%); assay type: functional
BT-474 [12] = test: Induction of apoptosis in human BT474 cells at 10 uM incubated for 12 hrs by propidium iodide staining based flow cytometry (reference value: 1%); assay type: functional
Mus musculus = test: Toxicity in human Calu3 cells xenografted BALB/cA mouse assessed as body weight loss at 100 mg/kg, po measured every other day for 21 days; assay type: organism-based, Calu-3; design: dose 100 mg/kg, route oral; conditions: in vivo, 504 h
Outline: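 Female BALB/cA nude mice, 6–7 weeks old, implanted s.c. on the mid-right flank with 2×10^6 Calu-3 cells in 0.2 ml PBS. At 60–150 mm³ tumour volume, mice randomised into six per treatment group (twelve vehicle controls). Oral dosing in 0.5% CMC aqueous solution with 0.1% Tween-80. Body weight recorded every other day for 21 d.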

[13] = Mean residence time in Beagle dog at 240 mg/kg, po administered as single dose measured after 0.25 to 24 hrs post dose by LC/MS/MS method; assay type: ADME, organism-based, Canis lupus familiaris; design: dose 240 mg/kg, route oral; conditions: in vivo
Outline: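 Single oral gavage of 240 mg/kg to beagle dogs (n = 6). Blood sampled at 0.25–24 h, kept on ice, centrifuged within 1 h (1000 × g, 4 °C, 15 min), plasma stored at −20 °C. Drug quantified by validated LC/MS/MS. AUC0–24 from non-compartmental analysis; Cmax and MRT taken directly from concentration–time data.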

[14] = Tmax in Beagle dog at 240 mg/kg, po dosed for 14 days by LC/MS/MS method; assay type: ADME, organism-based, Canis lupus familiaris; design: dose 240 mg/kg, route oral; conditions: in vivo
Outline: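 Beagle dogs (n = 6) given 240 mg/kg daily by oral gavage for 14 consecutive days. On days 1 and 14, blood taken predose and at 0.25–24 h post-dose. Plasma held at -20 °C, then quantified by validated LC/MS/MS. Tmax taken directly from the plasma concentration-time data.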

[15] = AUC (0 to 24 hrs) in Beagle dog at 240 mg/kg, po dosed for 14 days by LC/MS/MS method; assay type: ADME, organism-based, Canis lupus familiaris; design: time < 24 hr, dose 240 mg/kg, route oral; conditions: plasma
Outline: (§2)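 Beagle dogs (n = 6) dosed by oral gavage at 240 mg/kg daily for 14 consecutive days. Blood taken predose and at 0.25–24 h on days 1 and 14, plasma stored at −20 °C, analysed by validated LC/MS/MS. Half-life and AUC by model-independent methods; Cmax and MRT read from concentration–time data.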

[16] = AUC (0 to infinity) in Beagle dog at 240 mg/kg, po dosed for 14 days by LC/MS/MS method; assay type: ADME, organism-based, Canis lupus familiaris; design: time infinity, dose 240 mg/kg, route oral; conditions: plasma; outline: as §2
[17] = Clearance in Beagle dog at 240 mg/kg, po dosed for 14 days by LC/MS/MS method; assay type: ADME, organism-based, Canis lupus familiaris; design: dose 240 mg/kg, route oral; conditions: in vivo; outline: as §2
[18] = Mean residence time in Beagle dog at 240 mg/kg, po dosed for 14 days by LC/MS/MS method; assay type: ADME, organism-based, Canis lupus familiaris; design: dose 240 mg/kg, route oral; conditions: in vivo; outline: as §2
[19] = Elimination half life in Beagle dog at 240 mg/kg, po dosed for 14 days by LC/MS/MS method; assay type: ADME, organism-based, Canis lupus familiaris; design: dose 240 mg/kg, route oral; conditions: in vivo, read-out: beta t1/2 (converted); outline: as §2
[20] = target: T1, Epidermal growth factor receptor (Homo sapiens, UniProt P00533); conditions: A-431, 0.001 to 1 uM
[21] = target: T1, Epidermal growth factor receptor; conditions: A-431, 0.001 to 1 uM; remark: listed apart in the source
[22] = target: Receptor tyrosine-protein kinase erbB-2 (Homo sapiens, UniProt P04626); conditions: BT-474, 0.001 to 1 uM
cells = conditions: Homo sapiens, Calu-3, 72 h
MDA-MB-453 = test: cells; conditions: Homo sapiens, MDA-MB-453, 72 h

T1 sequence (P00533 whole entry): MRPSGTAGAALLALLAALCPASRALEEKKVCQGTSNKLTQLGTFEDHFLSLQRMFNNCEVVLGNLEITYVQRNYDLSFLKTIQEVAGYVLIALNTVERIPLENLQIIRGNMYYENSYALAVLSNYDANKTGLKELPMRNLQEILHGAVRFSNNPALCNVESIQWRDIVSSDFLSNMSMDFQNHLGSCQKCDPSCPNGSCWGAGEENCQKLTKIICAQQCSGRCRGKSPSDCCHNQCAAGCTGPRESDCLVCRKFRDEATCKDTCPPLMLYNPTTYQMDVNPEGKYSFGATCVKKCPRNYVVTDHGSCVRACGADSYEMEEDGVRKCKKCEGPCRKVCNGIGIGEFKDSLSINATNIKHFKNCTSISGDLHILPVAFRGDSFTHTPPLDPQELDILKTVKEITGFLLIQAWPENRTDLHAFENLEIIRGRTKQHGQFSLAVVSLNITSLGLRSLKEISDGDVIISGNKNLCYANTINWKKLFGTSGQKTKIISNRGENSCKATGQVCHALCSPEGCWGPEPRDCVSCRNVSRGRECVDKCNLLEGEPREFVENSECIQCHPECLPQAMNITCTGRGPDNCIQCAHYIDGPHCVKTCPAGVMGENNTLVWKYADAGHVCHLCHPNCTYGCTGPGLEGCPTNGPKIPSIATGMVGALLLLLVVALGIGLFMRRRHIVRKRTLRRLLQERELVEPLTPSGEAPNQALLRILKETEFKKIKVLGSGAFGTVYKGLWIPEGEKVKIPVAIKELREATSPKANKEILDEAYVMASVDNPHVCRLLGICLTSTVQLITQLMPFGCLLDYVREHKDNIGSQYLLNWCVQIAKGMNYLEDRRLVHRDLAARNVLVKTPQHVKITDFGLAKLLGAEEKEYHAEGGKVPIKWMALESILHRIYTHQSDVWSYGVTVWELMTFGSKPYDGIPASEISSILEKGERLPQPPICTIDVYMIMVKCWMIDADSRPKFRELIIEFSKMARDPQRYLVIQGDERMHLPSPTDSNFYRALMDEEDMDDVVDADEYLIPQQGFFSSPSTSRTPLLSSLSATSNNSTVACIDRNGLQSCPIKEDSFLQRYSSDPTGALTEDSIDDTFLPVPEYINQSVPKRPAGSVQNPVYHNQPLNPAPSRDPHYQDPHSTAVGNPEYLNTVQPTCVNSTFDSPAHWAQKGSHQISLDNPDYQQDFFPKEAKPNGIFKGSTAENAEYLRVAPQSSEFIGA
Platelet-derived growth factor receptor beta, sequence (P09619 whole entry): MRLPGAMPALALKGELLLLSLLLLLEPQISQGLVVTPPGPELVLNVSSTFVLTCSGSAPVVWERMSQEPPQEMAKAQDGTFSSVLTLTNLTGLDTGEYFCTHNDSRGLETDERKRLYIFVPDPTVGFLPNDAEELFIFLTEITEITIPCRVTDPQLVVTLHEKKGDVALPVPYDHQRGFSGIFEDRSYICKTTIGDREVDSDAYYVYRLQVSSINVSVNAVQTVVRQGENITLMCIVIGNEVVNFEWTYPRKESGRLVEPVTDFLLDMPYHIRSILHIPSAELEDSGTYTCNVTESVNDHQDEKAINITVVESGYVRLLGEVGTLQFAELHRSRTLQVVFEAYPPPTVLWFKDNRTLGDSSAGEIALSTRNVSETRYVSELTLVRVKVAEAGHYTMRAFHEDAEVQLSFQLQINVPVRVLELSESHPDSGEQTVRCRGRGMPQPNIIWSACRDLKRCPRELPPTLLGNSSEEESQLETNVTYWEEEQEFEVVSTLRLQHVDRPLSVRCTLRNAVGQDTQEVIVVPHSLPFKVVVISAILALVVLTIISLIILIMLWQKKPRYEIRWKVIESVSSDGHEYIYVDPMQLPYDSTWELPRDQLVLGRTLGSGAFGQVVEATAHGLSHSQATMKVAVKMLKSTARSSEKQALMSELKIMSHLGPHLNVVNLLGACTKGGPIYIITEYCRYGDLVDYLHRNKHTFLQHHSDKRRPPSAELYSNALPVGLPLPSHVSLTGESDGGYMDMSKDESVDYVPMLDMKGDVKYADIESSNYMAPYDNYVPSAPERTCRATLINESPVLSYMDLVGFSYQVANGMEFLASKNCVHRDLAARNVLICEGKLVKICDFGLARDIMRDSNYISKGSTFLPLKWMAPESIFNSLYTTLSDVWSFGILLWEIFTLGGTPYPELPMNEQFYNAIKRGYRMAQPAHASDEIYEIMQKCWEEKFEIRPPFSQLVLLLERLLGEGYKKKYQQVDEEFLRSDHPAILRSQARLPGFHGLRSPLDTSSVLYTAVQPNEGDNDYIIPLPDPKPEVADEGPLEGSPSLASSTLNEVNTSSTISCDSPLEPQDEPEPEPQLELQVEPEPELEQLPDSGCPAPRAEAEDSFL
Vascular endothelial growth factor receptor 2, sequence (P35968 whole entry): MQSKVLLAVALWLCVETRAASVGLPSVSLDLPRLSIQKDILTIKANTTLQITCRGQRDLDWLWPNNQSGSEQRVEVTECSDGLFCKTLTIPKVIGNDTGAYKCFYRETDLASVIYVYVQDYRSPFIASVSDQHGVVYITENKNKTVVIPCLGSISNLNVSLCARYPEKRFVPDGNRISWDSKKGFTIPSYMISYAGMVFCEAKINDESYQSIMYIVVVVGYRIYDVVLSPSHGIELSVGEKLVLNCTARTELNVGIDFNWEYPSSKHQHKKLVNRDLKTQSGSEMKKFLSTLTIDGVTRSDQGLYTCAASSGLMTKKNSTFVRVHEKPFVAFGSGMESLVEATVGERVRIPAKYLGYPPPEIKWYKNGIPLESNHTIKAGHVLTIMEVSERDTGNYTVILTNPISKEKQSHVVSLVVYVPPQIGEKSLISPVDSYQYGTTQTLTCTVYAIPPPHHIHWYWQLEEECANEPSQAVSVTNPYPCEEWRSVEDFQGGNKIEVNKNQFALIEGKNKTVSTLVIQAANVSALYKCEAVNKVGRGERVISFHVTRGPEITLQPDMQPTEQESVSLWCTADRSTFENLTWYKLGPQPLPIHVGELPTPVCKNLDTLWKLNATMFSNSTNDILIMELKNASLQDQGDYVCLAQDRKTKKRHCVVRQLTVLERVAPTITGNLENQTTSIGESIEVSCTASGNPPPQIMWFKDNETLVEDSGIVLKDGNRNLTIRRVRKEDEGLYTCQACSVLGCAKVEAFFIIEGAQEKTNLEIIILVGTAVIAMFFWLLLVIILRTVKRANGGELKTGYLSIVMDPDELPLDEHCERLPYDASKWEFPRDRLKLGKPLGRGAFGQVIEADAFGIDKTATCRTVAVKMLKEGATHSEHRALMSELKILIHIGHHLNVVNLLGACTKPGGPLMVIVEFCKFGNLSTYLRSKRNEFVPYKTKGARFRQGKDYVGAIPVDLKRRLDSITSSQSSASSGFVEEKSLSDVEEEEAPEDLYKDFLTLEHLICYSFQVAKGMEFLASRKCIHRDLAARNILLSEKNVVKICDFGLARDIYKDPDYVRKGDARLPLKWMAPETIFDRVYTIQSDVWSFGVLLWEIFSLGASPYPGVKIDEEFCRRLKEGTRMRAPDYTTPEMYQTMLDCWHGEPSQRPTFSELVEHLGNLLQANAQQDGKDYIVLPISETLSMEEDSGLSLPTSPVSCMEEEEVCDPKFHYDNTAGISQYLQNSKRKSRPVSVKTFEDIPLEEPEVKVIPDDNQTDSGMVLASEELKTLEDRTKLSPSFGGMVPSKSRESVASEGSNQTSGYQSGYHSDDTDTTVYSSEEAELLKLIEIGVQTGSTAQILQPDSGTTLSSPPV
Receptor tyrosine-protein kinase erbB-2, sequence (P04626 whole entry): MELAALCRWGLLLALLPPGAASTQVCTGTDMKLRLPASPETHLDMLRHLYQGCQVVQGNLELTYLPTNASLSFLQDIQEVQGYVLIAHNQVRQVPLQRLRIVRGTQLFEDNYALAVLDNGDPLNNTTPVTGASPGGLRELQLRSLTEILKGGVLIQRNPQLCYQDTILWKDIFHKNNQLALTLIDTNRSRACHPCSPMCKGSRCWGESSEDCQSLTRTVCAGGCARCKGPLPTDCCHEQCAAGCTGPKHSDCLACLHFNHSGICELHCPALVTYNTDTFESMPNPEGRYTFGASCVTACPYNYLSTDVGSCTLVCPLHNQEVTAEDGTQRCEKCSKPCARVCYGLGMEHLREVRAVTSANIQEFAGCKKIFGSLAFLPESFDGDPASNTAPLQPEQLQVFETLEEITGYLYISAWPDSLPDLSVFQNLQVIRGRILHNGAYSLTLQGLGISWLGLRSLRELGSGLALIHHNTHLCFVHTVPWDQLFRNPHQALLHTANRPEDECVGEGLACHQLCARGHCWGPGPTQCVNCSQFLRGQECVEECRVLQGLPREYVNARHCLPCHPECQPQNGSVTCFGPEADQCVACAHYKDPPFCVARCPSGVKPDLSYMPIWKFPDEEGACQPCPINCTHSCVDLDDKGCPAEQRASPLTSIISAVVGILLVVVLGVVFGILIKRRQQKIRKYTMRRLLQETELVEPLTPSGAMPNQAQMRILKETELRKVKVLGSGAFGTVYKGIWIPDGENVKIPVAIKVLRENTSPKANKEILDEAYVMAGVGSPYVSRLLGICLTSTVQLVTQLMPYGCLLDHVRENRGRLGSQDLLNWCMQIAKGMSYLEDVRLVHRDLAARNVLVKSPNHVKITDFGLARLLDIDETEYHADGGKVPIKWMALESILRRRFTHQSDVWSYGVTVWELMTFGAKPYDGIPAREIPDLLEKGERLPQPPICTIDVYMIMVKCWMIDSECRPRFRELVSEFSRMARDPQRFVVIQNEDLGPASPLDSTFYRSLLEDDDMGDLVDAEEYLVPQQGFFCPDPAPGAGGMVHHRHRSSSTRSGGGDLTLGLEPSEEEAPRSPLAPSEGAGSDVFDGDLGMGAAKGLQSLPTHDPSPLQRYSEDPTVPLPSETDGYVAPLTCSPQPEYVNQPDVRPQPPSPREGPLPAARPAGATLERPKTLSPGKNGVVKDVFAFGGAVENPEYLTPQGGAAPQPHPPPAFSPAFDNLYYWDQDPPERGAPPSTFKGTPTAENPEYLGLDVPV

IC50 [1]: > 200 µM
inhibition [2]: inactive
MRT [13]: 6.1 h
Tmax [14]: 4.5 h
AUC at 24 h [15]: 29.8 µg·h/mL
AUC(0-inf) [16]: 30.6 µg·h/mL
CL/F [17]: 432 mL/min
MRT [18]: 6.6 h
half-life [19]: 4.8 h
inhibition [20]: Dose-dependent effect
inhibition [21]: Dose-dependent effect
inhibition [22]: Dose-dependent effect
IC50 (cells): 0.23 µM
IC50 (MDA-MB-453): 0.26 µM
SMILES: CN(C)[C@H](CS(C)(=O)=O)c1ccc(-c2ccc3ncnc(Nc4ccc(OCc5cccc(F)c5)c(Cl)c4)c3c2)o1
IC50 [3]: 0.0184 µM
IC50 (BT-474 [4]): 0.0288 µM
IC50 (A-431): 0.634 µM
Activity (BT-474 [5]): 14%
Activity (BT-474 [6]): 77%
Activity (BT-474 [7]): 11%
Activity (BT-474 [8]): 82%
Activity (BT-474 [9]): 6%
Activity (BT-474 [10]): 80%
Activity (BT-474 [11]): 12%
Activity (BT-474 [12]): 11%
Activity (Mus musculus): Non-toxic
